Experimental data of several laboratories.
Lines come from different studies, so protocols differ.
SQLE: Squalene monooxygenase (SQLE, Homo sapiens, UniProt Q14534)
ADRA1A: Alpha-1A adrenergic receptor (ADRA1A, Homo sapiens, UniProt P35348)

NC(=O)c1ccc[n+]([C@@H]2O[C@H](COP(=O)([O-])OP(=O)(O)OC[C@H]3O[C@@H](n4cnc5c(N)ncnc54)[C@H](O)[C@@H]3O)[C@@H](O)[C@H]2O)c1 — Kd (Dihydrolipoyl dehydrogenase, mitochondrial (DLD, Homo sapiens, UniProt P09622, K430Q); binding; SPR): 1.14 µM
Nc1ccn(C[C@@H](CO)OCP(=O)(O)O)c(=O)n1 — IC50 (Solute carrier family 22 member 6 (SLC22A6, Homo sapiens, UniProt Q4U2R8, S231A); transporter uptake; inhibitor; fluorescence): 344 µM
CC(=O)c1ccc2c(c1)N(CCCN1CCC(CCO)CC1)c1ccccc1S2 — Ki (SQLE; enzyme activity; inhibitor): 0.68 µM
Cc1cc(Oc2ncccc2CN2CCN(C(c3ccccc3)c3ccccc3)CC2)ccc1-c1c(C)c(=O)[nH]c(=O)n1C — Ki (ADRA1A; ligand displacement; radioligand): 0.885 µM
O=C(O)[C@H]1O[C@@H](Oc2cc3oc(-c4ccccc4)cc(=O)c3c(O)c2O)[C@H](O)[C@@H](O)[C@@H]1O — Ki (SQLE; enzyme activity; inhibitor): 1.75 µM
O=C[C@H](O)[C@@H](O)[C@H](O)[C@H](O)COP(=O)(O)O — Ki (Hexokinase HKDC1 (Homo sapiens, UniProt Q2TB90); enzyme activity; inhibitor; absorbance): > 1000 µM
Cc1ccc(N2CCN(Cc3cccnc3Oc3ccc(-c4c(C)c(=O)[nH]c(=O)n4C)c(C)c3)CC2)cc1C — Ki (ADRA1A; ligand displacement; radioligand): 3.42 µM
CN(C)C(=O)c1cc2cnc(Nc3ccc(C(=O)NCCCCCCOc4cccc5c4C(=O)N(C4CCC(=O)NC4=O)C5=O)cc3)nc2n1C1CCCC1 (centres unmarked) — Kd (High affinity nerve growth factor receptor (NTRK1, Homo sapiens, UniProt P04629); binding; competition with immobilised ligand): < 0.2 µM
Cc1cc2nc3c(=O)[nH]c(=O)nc-3n(C[C@H](O)[C@H](O)[C@H](O)COP(=O)(O)OP(=O)(O)OC[C@H]3O[C@@H](n4cnc5c(N)ncnc54)[C@H](O)[C@@H]3O)c2cc1C — Kd (Dihydrolipoyl dehydrogenase, mitochondrial (DLD, Homo sapiens, UniProt P09622); binding; SPR): 1.27 µM
Cc1cc(Oc2ncccc2CN2CCN(c3ccccc3C#N)CC2)ccc1-c1c(C)c(=O)[nH]c(=O)n1C — Ki (ADRA1A; ligand displacement; radioligand): 1.21 µM
CC(C)C[C@H](NC(=O)[C@H](Cc1ccccc1)NC(=O)c1cnccn1)B(O)O — Kd (ATP-dependent Clp protease proteolytic subunit, mitochondrial (CLPP, Homo sapiens, UniProt Q16740); binding): 45 µM
